S100A4 inh HTS = inhibitors of S100A4-myosin IIA peptide binding, primary screen, biochemical, fluorescence polarization, TAMRA-MyoIIA peptide; Protein S100-A4 (Homo sapiens), P26447; inhibition, % at 10.7 µM; 360,000 compounds, 0.14% hits;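 active = mean inhibition of at least 70% across replicates, with every replicate also reaching that level; inconclusive = mean inhibition reaches 70% but some replicates fall short; inactive = mean inhibition below 70%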
Target sequence (P26447 whole entry, looked up): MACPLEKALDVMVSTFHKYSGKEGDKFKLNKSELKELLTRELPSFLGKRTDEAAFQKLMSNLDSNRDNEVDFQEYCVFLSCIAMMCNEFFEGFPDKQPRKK
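Test system: S100A4 monomer protein. Medium: HEPES buffer with Ca2+, pH 7.2. Reagent: fluorescent myosin IIA peptide, 5 nM. Compound dosing: single-point compound testing. Timing: 5 min between mix addition and reading. Benchmarks: DMSO neutral and TFP positive wells.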
Cneo AK release = Cryptococcus neoformans cell lysis inducers, primary screen, AK release luminescence, single concentration; C. neoformans lysis, adenylate kinase release luminescence, 4 h; normalised: neutral wells 0, clomiphene wells 100; AID 651654, 2012; 360,000 compounds, 0.2% hits; lysis activity, % at 15 µM;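 active = mean lysis activity across replicates of at least 80%, whatever share of replicates individually reach that level; inactive = mean lysis activity below 80%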
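Signal: Adenylate kinase release luminescence | Assay system: Log-phase Cryptococcus neoformans yeast cells | Input: Cells at 5 × 10^6 per mL | Buffer or medium: Fresh YPD growth medium | Compound: Single dose | Schedule: Static 4 h at 37 °C with compound, 1 h detection | Controls: Clomiphene | Read-out: Luminescence rise reflecting yeast cell lysis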
MLL AF4-AF9 inh = inhibitors of AF4 peptide binding to AF9, primary screen, biochemical, AlphaScreen, biotin-AF4 peptide, FLAG-AF9, single point; Protein AF-9 (Homo sapiens), P42568; inhibition, % at 10 µM; 350,000 compounds, 0.47% hits; AID 651704, 2012;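 active = every replicate reaching a set inhibition limit, whatever the replicate mean, cut at about 25% in these data; inconclusive = mean inhibition reaches that limit but some replicates miss it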;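 note: 0% = plate neutral control median and 100% = total signal loss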
Target sequence (P42568 whole entry, looked up): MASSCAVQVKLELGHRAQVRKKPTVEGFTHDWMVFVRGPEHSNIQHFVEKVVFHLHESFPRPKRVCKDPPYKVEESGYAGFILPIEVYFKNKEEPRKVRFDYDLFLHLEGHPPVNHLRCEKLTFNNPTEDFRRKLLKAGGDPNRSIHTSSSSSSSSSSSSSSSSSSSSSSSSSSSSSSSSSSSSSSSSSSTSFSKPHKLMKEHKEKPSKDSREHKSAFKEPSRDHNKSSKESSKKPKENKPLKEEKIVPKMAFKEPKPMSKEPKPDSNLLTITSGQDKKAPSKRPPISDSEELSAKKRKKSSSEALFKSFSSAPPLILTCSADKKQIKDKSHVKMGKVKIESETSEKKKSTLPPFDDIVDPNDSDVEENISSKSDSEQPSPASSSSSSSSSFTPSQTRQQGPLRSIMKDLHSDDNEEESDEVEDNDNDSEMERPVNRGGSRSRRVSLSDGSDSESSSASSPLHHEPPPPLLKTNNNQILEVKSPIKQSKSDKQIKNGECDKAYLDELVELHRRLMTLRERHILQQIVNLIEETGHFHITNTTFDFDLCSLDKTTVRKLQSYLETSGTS
DENV2 CPE rescue = inhibitors of DENV2 cytopathic effect, primary screen, cell-based, plate reader, single concentration | CPE inhibition, % at 9.99 µM | DENV2-infected cells, cytopathic effect rescue | 350,000 compounds, 1.7% hits; in the data active = CPE inhibition above about 20%, passing the limit was not always enough; inconclusive = no clear call, values can overlap the other calls; tested in BHK-21 cells;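 note: 0% = median of neutral control wells and 100% = median of positive control wells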
PfHsp90 set2 = growth inhibition of PfHsp90-expressing yeast, primary screen, antimalarial PfHsp90 inhibitor project, S. cerevisiae, BacTiter-Glo luminescence, single point, set 2; BacTiter-Glo ATP, 48 h; yeast lacking PDR1 and PDR3 efflux regulators; inhibition, % at 9.4 µM; 310,000 compounds, 0.32% hits; AID 504621, 2011;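 active = every replicate shows inhibition above about 80%, whatever the replicate mean, limit read from the data; inconclusive = mean inhibition reaches the set limit but some replicate falls short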;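 note: 0% = DMSO neutral controls and 100% = 20 µM radicicol positive controls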
rRNA inh HTS = reduced GFP signal of wild-type E. coli, primary screen, bacterial rRNA inhibitor project, GFP/RFP fluorescence, OD600, single point; E. coli WT GFP vs humanized-ribosome RFP mutants, 24 h; stronger effect = lower value; DMSO median 0, no signal -100; GFP signal change (wild-type ribosome), % (concentration not given with the values); 350,000 compounds, 1.6% hits; AID 720706, 2013;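 active = significant combined selectivity score with lowered wild-type GFP, culture density cut under 30%, mutant RFP and density less affected; inactive = any of these conditions unmet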
Starred values were filed as active, the others as inactive; u = inconclusive; x = no result shown; ! = not confirmed by another sample. The list is not random: actives were taken first. Their share in the collection is about 3.2%.

SMILES	S100A4 inh HTS	Cneo AK release	MLL AF4-AF9 inh	DENV2 CPE rescue	PfHsp90 set2	rRNA inh HTS
C[C@@H]1CN([C@H](C)CO)C(=O)c2cccc(NC(=O)C3CCOCC3)c2O[C@@H]1CN(C)Cc1ccc(C(F)(F)F)cc1	2	2	-1	39*	x	0
CC(C)Oc1ccc(C(=O)NN2C(=O)NC3(CCCCC3)C2=O)cc1	-4	1	-2	68*	38	-7
C[C@@H]1CN([C@@H](C)CO)C(=O)c2cc(C#CCN(C)C)cnc2O[C@H]1CN(C)Cc1cccc(C(=O)O)c1	25	-1	-1	-5	x	0
CNc1ccccc1C(=O)OCC(=O)c1ccccc1	-10	-10	-8	32*	-12	x
C[C@@H]1CCCCO[C@@H](CN(C)Cc2ccc(C(=O)O)cc2)[C@@H](C)CN([C@@H](C)CO)C(=O)c2cc(NC(=O)Nc3ccc4c(c3)OCO4)ccc2O1	-20	1	4	-1	x	3
Cc1ccc(NC(=S)NCC(C)CSc2ccc(Cl)cc2)cc1 (configuration not stated)	12	x	9	3	-3	-27*
CCNC(=O)Nc1ccc2c(c1)C(=O)N(C)[C@@H]1CC[C@H](CC(=O)NCc3ccc(F)cc3)O[C@H]1CO2	-4	-11	-2	55*	x	0
COc1ccccc1/C=C(/C(=O)OCC(=O)Nc1ccccc1C)c1ccccc1	-2	1	3	11	1	-22*
C[C@@H]1CN([C@@H](C)CO)C(=O)c2cccc(NS(=O)(=O)c3ccc(F)cc3)c2O[C@H]1CN(C)S(=O)(=O)c1ccc(Cl)cc1	14	110*	-1	-2	x	2
O=C(CSc1nc2ccccc2c(=O)n1-c1ccccc1Cl)Nc1cccc(S(=O)(=O)N2CCOCC2)c1	2	-1	-73	63*	8	5
O=S(=O)(c1ccc(F)cc1)N1CC[C@@H]2[C@H](CO)Nc3ccc(Br)cc3[C@@H]21	1	0	x	x	x	-17
C[C@H](NC(=O)[C@H]1[C@H](CO)[C@H]2Cn3c(cccc3=O)[C@@H]1N2Cc1cccnc1)c1ccccc1	7	45	-1	81*	x	2
Nc1ccc(S(=O)(=O)Nc2nccs2)cc1N=Nc1ccccc1[N+](=O)[O-]	7	x	1	-2	-6	-20*
O=C(C[C@@H]1CC[C@H](NC(=O)Cc2ccccn2)[C@H](CO)O1)NCCc1ccccc1	6	81*	-3	-3	x	3
C[C@@H](NC(=O)C[C@@H]1CC[C@@H]2[C@H](COC[C@H](O)CN2C(=O)Nc2cc(Cl)cc(Cl)c2)O1)c1ccccc1	-1	-4	1	10	x	-38
CCOC(=O)C1CCCN(C(=O)c2ccc3nc(-c4cccc(OC)c4)oc3c2)C1 (configuration not stated)	-15	-4	0	5	-8	-35*
O=C(Cc1nc2ccccc2[nH]1)c1ccc([N+](=O)[O-])cc1	-3	-1	0	-1	-11	-14
CN(C)Cc1cn(CC[C@H]2CC[C@@H](NC(=O)Nc3ccc4c(c3)OCO4)[C@H](CO)O2)nn1	6	-1	1	18	x	2
COc1ccc2c3c([nH]c2c1)[C@@H](CO)N(C(C)=O)CC31CCN(C(=O)Nc2c(C)noc2C)CC1	-4	x	0	21*	x	8
Cc1cc(O)c2c(c1)C(=O)c1cccc(O)c1C2=O	7	x	5	-1	x	x
C[C@@H]1CN([C@@H](C)CO)C(=O)c2cc(NC(=O)Nc3ccccc3)ccc2O[C@@H]1CN(C)S(=O)(=O)c1ccccc1	3	-4	1	11	x	3
Cc1ccc(S(=O)(=O)Nc2cccc3c2O[C@@H](CN(C)Cc2ccc(C(F)(F)F)cc2)[C@H](C)CN([C@H](C)CO)C3=O)cc1	5	-1	5	20	x	-2
CS(=O)(=O)N1CCCCN2[C@H](CO)[C@H](c3ccc(C#Cc4ccccn4)cc3)[C@@H]2C1	10	-1	-6	33*	x	4
COc1cccc(C(=O)Nc2ccc3c(c2)C(=O)N(C)[C@@H]2CC[C@@H](CC(=O)NCc4ccccc4F)O[C@@H]2CO3)c1	6	-6	-2	-5	x	-5
N#Cc1ccc(-c2ccc3c(c2)[C@@H]2[C@@H](CCN2C(=O)Cc2ccccc2)[C@@H](CO)N3)cc1	-19	89*	0	u	x	9
SMILES	S100A4 inh HTS	Cneo AK release	MLL AF4-AF9 inh	DENV2 CPE rescue	PfHsp90 set2	rRNA inh HTS
CC(C)NC(=O)Nc1cccc2c1O[C@H](CN(C)Cc1ccc(C(=O)Nc3ccccc3N)cc1)[C@H](C)CN([C@@H](C)CO)C2=O	-3	x	4	21*	x	1
COc1ccccc1-c1ccc2n(c1=O)C[C@@H]1[C@@H](CO)[C@H](C(=O)O)N(C(=O)c3cccnc3)[C@H]21	-6	44	-1	-12	x	2
C[C@H]1CN([C@@H](C)CO)C(=O)c2cc(C#Cc3cccc(F)c3)cnc2O[C@@H]1CN(C)C(=O)C1CCOCC1	x	x	x	x	x	-2
COc1ccc(CN2CC3(C2)CN(C(=O)Nc2ccc(F)cc2)[C@@H](CO)c2[nH]c4cc(OC)ccc4c23)cc1	x	x	44*	-5	x	-61
CC(C)NC(=O)N(C)C[C@@H]1Oc2ccccc2C(=O)N(C)C[C@@H]1C	x	x	x	x	x	-3
CC(C)CC#Cc1cnc2c(c1)C(=O)N([C@@H](C)CO)C[C@@H](C)[C@H](CN(C)Cc1cccc(F)c1)O2	4	1	13	-16	x	2
CCCN1C[C@H](C)[C@@H](OC)CN(C)C(=O)c2ccc(NC(=O)C3CCC3)cc2OC[C@@H]1C	10	3	0	9	x	0
Cc1cccc(C)c1OCC(=O)NC1CC1	0	3	1	5	-9	5
CCOc1ccc2[nH]cc(S(=O)(=O)c3ccc(C)cc3)c(=O)c2c1	1	-2	-6	60*	7	4
C[C@@H]1CN([C@@H](C)CO)C(=O)c2cc(-c3ccc(C#N)cc3)cnc2O[C@H]1CN(C)C(=O)Nc1ccccc1	-4	4	0	1	x	-4
